These results are taken from PMC2982901 (Cancer chemotherapy and pharmacology, 2010).

pIC50: −log10 of the molar value. “And” between values parts separate entries of the source, which are not always exact repeats. Equal values may be shown once. Read-outs that look alike come from different tables or passages of the source.

Data set [1] concerns Panc-1 cells. Briefly: Growth inhibition assay, Panc-1 cells. It counts as cell-based, human. The conditions noted are these: for IC50 vs. BACPT: ratio of IC50 to that of BACPT; for IC90 vs. BACPT: ratio of IC90 to that of BACPT.
Data set [2] deals with Panc-1 cells. Briefly: Drug interaction assay with gemcitabine in Panc-1 cells. It counts as cell-based, human. The following applies: for Dose reduction index: gemcitabine followed 24 h by BACPT, Panc-1. In a few lines: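 Panc-1 cells were grown in DMEM with 10% FBS and seeded at 3,000 cells/well. Gemcitabine was given first, then the test compound 24 h later. Exposure was 3 days, followed by 2 days in drug-free medium. Survival was read by ATP assay, with seven dose levels per curve in triplicate. Interaction was analysed by the Chou combination-index method as a function of fraction affected (fa = 0.5 is the IC50).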

For data set [3], the system named is MCF-7 cells. The conditions noted are these: MCF-7 cells cultured at pH 6.8 vs. 7.4; cited from earlier work.
Data set [4] has as its system NGP neuroblastoma cell line. The experiment in a line: Growth inhibition assay, NGP neuroblastoma cells. The format is cell-based, human.
For data set [5], the system named is IMR-32 neuroblastoma cell line. The experiment in a line: Growth inhibition assay, IMR-32 neuroblastoma cells. It counts as cell-based, human.
Data set [6] relates to SK-N-MC neuroblastoma cell line. The experiment in a line: Growth inhibition assay, SK-N-MC neuroblastoma cells. The format is cell-based, human.
Data set [7] relates to IMR-32 histocultures. The experiment in a line: Histoculture assay, IMR-32. The format is cell-based, human. The conditions noted are these: hypoxic (1.5% O2) and acidic (pH 6.8), results not shown.
Data set [8] concerns SK-N-BE(2c) neuroblastoma cell line. Briefly: Growth inhibition assay, SK-N-BE. It counts as cell-based, human.
Data set [9] deals with NCI-H460 xenografts. The following applies: NCI-H460 xenograft, i.p. 5/2/5 schedule vs irinotecan i.v. Q4D×3.
For data set [10], the system named is Panc-1 xenografts. The conditions noted are these: Panc-1 xenograft; for Median T–C: two tumor volume doublings.
Data set [11] deals with HT29 xenografts. The following applies: HT29 xenograft, i.p. 5/2/5 schedule vs irinotecan i.v. Q4D×3.
Data set [12] has as its system SF-295 xenografts. The following applies: SF-295 xenograft, i.p. 5/2/5 schedule vs irinotecan i.v. Q4D×3.
Where [13] appears, read: read-out: IC50 (nM) pH 6.8, pH 6.8.
Where [14] appears, read: read-out: IC50 (nM) pH 7.4, pH 7.4.
[15] abbreviates: 8.0 mg/kg i.p., 5/2/5 schedule, 8 mg/kg.
The mark [16] stands for this setting: 60 mg/kg i.v., Q4D×3 schedule, 60 mg/kg.

For orientation: pIC50 means −log10 of the IC50, conventionally taken in molar units. High values mean a low IC50, low ones a high IC50. The IC90 is the concentration needed for an effect of 90%. Higher therefore signals weaker potency. In [1] (Homo sapiens, PANC-1), `O=c1[nH]cc(F)c(=O)[nH]1` [5-Flurouracil] showed a pIC50 of 5.04 and an IC90 of 97600 nM. In addition, in data set [1] (Panc-1 cells), the “IC50 vs. BACPT” value was 2,257 and the “IC90 vs. BACPT” value is on record as 1,136.

On to `Nc1ncn([C@H]2C[C@H](O)[C@@H](CO)O2)c(=O)n1` [Decitabine], for which the pIC50 in data set [1] (Homo sapiens, PANC-1) is 4.16. Besides, in data set [1] (Panc-1 cells), the “IC90 (nM)” value was “not achieved” and the “IC50 vs. BACPT” value is listed as 16,963.

Broadly, the IC50 is the point on the concentration scale where inhibition reaches its midpoint. Take `CCCCc1c2c(nc3ccc(N)cc13)-c1cc3c(c(=O)n1C2)COC(=O)C3(O)CC` (stereo not drawn) [BACPT, 7-Butyl-10-amino-camptothecin]: the Dose reduction index in data set [2] (Fraction affected 0.2) stood at 2.0; in data set [2] (Fraction affected 0.3), 5.3; in data set [2] (Fraction affected 0.4) it was 11.0; in data set [2] (Fraction affected 0.6) it was 38.0; in data set [2] (Fraction affected 0.7) it was 69.1; in data set [2] (Fraction affected 0.8), 133.8. In addition, the “interaction in combination with gemcitabine (combination index)” value in [2] (Panc-1, molar ratio 100:1 gemcitabine:BACPT, median effect analysis) is “additive (CI = 1) to synergistic (CI < 1)”. In addition, the “increase in potency at acidic pH” value in [3] is around 15 fold. The “Fold increase at acidic pH” value was 49 in data set [4] (pH 6.8 vs 7.4); 12 in [5] (IMR-32, pH 6.8 vs 7.4); 8 in data set [6] (pH 6.8 vs 7.4); 5 in data set [8] (pH 6.8 vs 7.4). Besides, the IC50 is 26 nM in [4] (setting [13]); 1290 nM in data set [4] (setting [14]); 127 nM in data set [5] (read-out: IC50 (nM) pH 6.8, IMR-32, pH 6.8); 1390 nM in data set [5] (read-out: IC50 (nM) pH 7.4, IMR-32, pH 7.4); 0.001 nM in data set [6] (setting [14]); 0.019 nM in data set [8] (setting [13]). Besides, the IC50 in [8] (setting [14]) came to 0.099 nM. For the same molecule, the pIC50 in data set [1] (Panc-1 cells) is 8.40; in [7], 6.70. The molecule further showed an IC90 in [1] (Panc-1 cells) of 86 nM. The “IC50 vs. BACPT” value in data set [1] (Panc-1 cells) stood at 1. Also, the “IC90 vs. BACPT” value in [1] (Panc-1 cells) is on record as 1.

`CCc1c2c(nc3ccc(O)cc13)-c1cc3c(c(=O)n1C2)COC(=O)[C@]3(O)CC` [SN-38]: the pIC50 in [7] is 5.00.

For `Nc1ncn([C@@H]2O[C@H](CO)[C@@H](O)[C@H]2O)c(=O)n1` [5-Azacytidine], the pIC50 in data set [1] (Homo sapiens, PANC-1) was 4.16. Also, in data set [1] (Panc-1 cells), the “IC90 (nM)” value was “not achieved” and the “IC50 vs. BACPT” value is 16,916.

As for “7-butyl-10-amino-camptothecin-(20S) β-alanine-lysine [BACPTDP]”, the “antitumor activity relative to irinotecan” value in data set [9], in [11] and in [12] was “comparable to irinotecan” throughout. Moreover, the “Median survival” value is 27.4 ± 2.0 days in [10] (4.5 mg/kg i.p., 5/2/5 schedule); 67 days and 66.7 ± 7.8 days in data set [10] (setting [15]). For the same molecule, in data set [10] (4.5 mg/kg i.p., 5/2/5 schedule), the TFS was found to be 0. Besides, the “Median T–C” value in data set [10] (4.5 mg/kg i.p., 5/2/5 schedule) is 10.9 days; in [10] (8.0 mg/kg i.p., 5/2/5 schedule), 60.0 days. Further, in [10] (setting [15]), the “TFS (tumor-free animals at 95 days)” value was 2/6 and 2.

Regarding `COc1cc([C@@H]2c3cc4c(cc3[C@@H](O[C@@H]3O[C@@H]5CO[C@@H](C)O[C@H]5[C@H](O)[C@H]3O)[C@H]3COC(=O)[C@H]23)OCO4)cc(OC)c1O` [Etoposide], in [1] (Homo sapiens, PANC-1), the pIC50 was 6.19 and the 90% effect level (IC90) was put at 8750 nM. Moreover, in data set [1] (Panc-1 cells), the “IC50 vs. BACPT” value is listed as 160 and the “IC90 vs. BACPT” value was 102.

On to `Nc1ccn([C@@H]2O[C@H](CO)[C@@H](O)C2(F)F)c(=O)n1` [Gemcitabine], for which the Dose reduction index in [2] (Fraction affected 0.2) is listed as 1.0; in [2] (Fraction affected 0.3), 1.6; in [2] (Fraction affected 0.4) it was 2.3; in data set [2] (Fraction affected 0.5 (IC50)), 3.1; in [2] (Fraction affected 0.6), 3.9; in data set [2] (Fraction affected 0.7) it was 4.8. In data set [2] (Fraction affected 0.8), this molecule registered a Dose reduction index of 5.8. Also, the pIC50 in data set [1] (Homo sapiens, PANC-1) was 7.64. In data set [1] (Homo sapiens, PANC-1), this molecule gave an IC90 of 117 nM. In addition, the “IC50 vs. BACPT” value in data set [1] (Panc-1 cells) amounted to 6. For the same molecule, the “IC90 vs. BACPT” value in data set [1] (Panc-1 cells) was 1.

On to `C#Cc1cccc(Nc2ncnc3cc(OCCOC)c(OCCOC)cc23)c1` [Erlotinib], for which, in [1] (Panc-1 cells), the “IC50 (nM)” value is “inactive”.

In the case of `Cn1nnc2c(C(N)=O)ncn2c1=O` [Temozolomide], in data set [1] (Panc-1 cells), the “IC50 (nM)” value is “inactive”.

In data set [1] (Homo sapiens, PANC-1), `CCC1=C[C@@H]2CN(C1)Cc1c([nH]c3ccccc13)[C@@](C(=O)OC)(c1cc3c(cc1OC)N(C)[C@H]1[C@@](O)(C(=O)OC)[C@H](OC(C)=O)[C@]4(CC)C=CCN5CC[C@]31[C@@H]54)C2` [Vinorelbine] had a pIC50 of 6.99. Moreover, in data set [1] (Panc-1 cells), the “IC90 (nM)” value is reported as “not achieved” and the “IC50 vs. BACPT” value is given as 25.

Take `Cc1nc(Nc2ncc(C(=O)Nc3c(C)cccc3Cl)s2)cc(N2CCN(CCO)CC2)n1` [Dasatinib]: in data set [1] (Homo sapiens, PANC-1), the pIC50 is 5.16 and the 90% effect level (IC90) was put at 13200 nM. For the same molecule, in data set [1] (Panc-1 cells), the “IC50 vs. BACPT” value was 1,693 and the “IC90 vs. BACPT” value was 154.

Regarding `CCc1c2c(nc3ccc(OC(=O)N4CCC(N5CCCCC5)CC4)cc13)-c1cc3c(c(=O)n1C2)COC(=O)[C@]3(O)CC` [CPT-11, irinotecan], in [10] (40 mg/kg i.v., Q4D×3 schedule), the “Maximum body weight loss (%)” value was found to be 2%, the “Median survival” value was 35.0 ± 9.3 days and the TFS is on record as 0. In addition, in data set [10] (60 mg/kg i.v., Q4D×3 schedule), the “Maximum body weight loss (%)” value is given as 6% and the TFS is recorded as 0. Further, in data set [10] (setting [16]), the “Median survival” value is recorded as 31.4 ± 1.5 days and the TFS result is listed as “no tumor-free animals”.
